Activity calls are given as the source filed them. No cut-off for these calls is given here.
Assays:
[1] = Antiproliferative activity against human LNCaP-AR cells assessed as reduction in cell viability incubated for 6 days by CCK8 assay; format: functional, cell-based; details: 144 h
In short: (§1)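 Cells seeded (2×10^4 per well for VCaP, 1–3×10^3 for the others) and compound added after 24 h as a 9-point, 3-fold serial dilution. Exposure 6 days, then CCK-8 for 1–4 h and absorbance at 450 nm. IC50 from curve fit, mean of at least two independent experiments run in duplicate.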

CWR22R = assay: Antiproliferative activity against human 22Rv1 cells assessed as reduction in cell viability incubated for 6 days by CCK8 assay; format: functional, cell-based; details: 22Rv1, 144 h; in short: as §1
PC-3 = assay: Antiproliferative activity against human PC3 cells assessed as reduction in cell viability incubated for 6 days by CCK8 assay; format: functional, cell-based; details: PC-3, 144 h; in short: as §1
VCaP = assay: Antiproliferative activity against human VCaP cells assessed as reduction in cell viability incubated for 6 days by CCK8 assay; format: functional, cell-based; details: 144 h; in short: as §1
L02 = assay: Antiproliferative activity against human L02 cells assessed as reduction in cell viability incubated for 6 days by CCK8 assay; format: cell-based; details: L02, 144 h; in short: as §1
[2] = biological target: T1, Androgen receptor (Homo sapiens) (UniProt P10275); assay: Antagonist activity at androgen receptor in human VCaP cells assessed as inhibition of R1881-induced PSA mRNA expression at 5 uM after 24 hrs by qRT-PCR analysis; format: cell-based
T1 sequence (whole entry): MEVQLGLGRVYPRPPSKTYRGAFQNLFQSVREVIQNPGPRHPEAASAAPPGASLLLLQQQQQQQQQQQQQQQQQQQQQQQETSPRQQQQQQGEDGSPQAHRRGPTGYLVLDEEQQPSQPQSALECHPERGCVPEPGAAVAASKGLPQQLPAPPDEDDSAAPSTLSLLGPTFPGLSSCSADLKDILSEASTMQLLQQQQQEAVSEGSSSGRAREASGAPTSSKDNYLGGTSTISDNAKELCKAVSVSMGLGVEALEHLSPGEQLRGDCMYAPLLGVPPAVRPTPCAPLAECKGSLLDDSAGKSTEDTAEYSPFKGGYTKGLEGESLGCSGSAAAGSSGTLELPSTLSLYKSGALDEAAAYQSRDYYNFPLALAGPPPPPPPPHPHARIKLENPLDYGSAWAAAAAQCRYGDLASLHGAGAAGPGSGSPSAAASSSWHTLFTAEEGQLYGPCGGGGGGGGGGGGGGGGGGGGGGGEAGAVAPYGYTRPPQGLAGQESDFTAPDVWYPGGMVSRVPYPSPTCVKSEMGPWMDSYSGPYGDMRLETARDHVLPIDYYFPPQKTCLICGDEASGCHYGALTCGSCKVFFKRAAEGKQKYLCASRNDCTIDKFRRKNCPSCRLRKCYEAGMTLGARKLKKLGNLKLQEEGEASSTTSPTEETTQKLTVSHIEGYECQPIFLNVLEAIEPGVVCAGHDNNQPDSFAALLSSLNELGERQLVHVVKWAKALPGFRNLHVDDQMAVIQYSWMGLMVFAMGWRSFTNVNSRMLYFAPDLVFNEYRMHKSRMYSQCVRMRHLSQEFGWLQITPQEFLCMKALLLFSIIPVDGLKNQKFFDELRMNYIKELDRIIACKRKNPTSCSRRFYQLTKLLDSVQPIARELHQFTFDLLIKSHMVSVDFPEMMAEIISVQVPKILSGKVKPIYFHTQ
In short: (§2)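 VCaP cells kept 48 h in DMEM with 5% charcoal-stripped FBS, then treated 24 h with compound plus 0.2 nM R1881. RNA extracted with TRIzol, reverse-transcribed, and PSA or FKBP5 mRNA quantified by qRT-PCR normalized to GAPDH. Expressed relative to DMSO-treated samples; mean ± SD, n = 3, two-tailed t-test.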

[3] = biological target: T1, Androgen receptor (Homo sapiens); assay: Antagonist activity at androgen receptor in human VCaP cells assessed as inhibition of R1881-induced FKBP5 mRNA expression at 5 uM after 24 hrs by qRT-PCR analysis; format: cell-based; in short: as §2
[4] = biological target: T2, Steroid 17-alpha-hydroxylase/17,20 lyase (Homo sapiens, UniProt P05093); assay: Inhibition of C-myc/DDK tagged human CYP17A1 expressed in HEK293T cells assessed as reduction in formation of 17-OHP at 10 uM incubated for 30 mins by LC-MS/MS analysis; format: cell-based; details: 0.5 h
T2 sequence (P05093 whole entry): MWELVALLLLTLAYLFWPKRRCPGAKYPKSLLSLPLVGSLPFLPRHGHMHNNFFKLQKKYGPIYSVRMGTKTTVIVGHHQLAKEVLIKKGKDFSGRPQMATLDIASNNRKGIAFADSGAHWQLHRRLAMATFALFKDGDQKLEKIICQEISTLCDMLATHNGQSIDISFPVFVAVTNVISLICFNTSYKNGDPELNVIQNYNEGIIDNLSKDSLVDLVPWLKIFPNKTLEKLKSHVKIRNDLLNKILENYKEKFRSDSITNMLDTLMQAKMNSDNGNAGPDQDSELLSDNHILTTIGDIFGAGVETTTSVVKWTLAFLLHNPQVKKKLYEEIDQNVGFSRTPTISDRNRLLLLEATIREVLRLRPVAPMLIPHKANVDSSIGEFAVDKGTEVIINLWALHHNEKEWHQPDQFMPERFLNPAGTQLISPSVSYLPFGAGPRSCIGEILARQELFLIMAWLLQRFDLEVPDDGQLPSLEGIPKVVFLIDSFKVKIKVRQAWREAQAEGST
In short: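 CYP17A1 activity measured as 17α-hydroxyprogesterone formation in 50 mM Tris pH 7.4, 5 mM MgCl2. Incubation 30 min at 37 °C, quenched with 20% trichloroacetic acid; product quantified by LC-MS/MS. Mean ± SD, n = 2.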

inhibition at 10 µM [4]	Compound	IC50 [1]	IC50 (CWR22R)	IC50 (PC-3)	IC50 (VCaP)	IC50 (L02)	inhibition [2]	inhibition [3]
	CCN(c1ccc(C#N)c(Cl)c1)c1cc(-c2cn[nH]c2)ccc1C	700 nM	> 30 µM	15.3 µM				
	CCN(c1ccc(C#N)c(C(F)(F)F)c1)c1cc(-n2ccnc2)ccc1C	400 to 560 nM	16.3 µM	> 30 µM	3.92 to 30 µM			
	CCN(c1ccc(C#N)c(Cl)c1)c1cc(-c2ccc(F)nc2)ccc1C	410 nM	16.5 µM	> 30 µM	> 30 µM			
	CCN(c1cccc(-n2ccnc2)c1)c1ccc(C#N)c(Cl)c1	330 nM	> 30 µM	> 30 µM	> 30 µM	23.2 µM		
	CCN(c1ccncc1)c1cc(-c2c(C)noc2C)ccc1C	2880 nM			2.01 µM			
	Cc1noc(C)c1-c1cccc2c1CCCN2c1ccc(C#N)c(C(F)(F)F)c1	1420 nM			> 30 µM			
	N#Cc1ccc(N2CCCc3c(-c4cccnc4)cccc32)cc1C(F)(F)F	120 nM	12.3 µM	7.97 µM	13.5 µM	10.5 µM		
	CCN(c1ccc(C#N)c(Cl)c1)c1cc(-c2ccccc2)ccc1C	2780 nM	> 30 µM		> 30 µM	> 30 µM		
	CCN(c1cccc(-c2ccccc2)c1)c1ccc(C#N)c(Cl)c1	1290 nM						
	Cn1nccc1-c1cccc2c1CCCN2c1ccc(C#N)c(C(F)(F)F)c1	240 nM	10.4 µM	9.8 µM	> 30 µM			
	Cc1ccc(-c2c(C)noc2C)cc1Nc1ccncc1	3700 nM			1.97 µM		Active	Active
	CCN(c1ccc(C#N)c(Cl)c1)c1cc(-c2ccco2)ccc1C	490 nM	> 30 µM	> 30 µM	> 30 µM			
	N#Cc1ccc(N2CCc3cc(-c4cccnc4)ccc3C2)cc1C(F)(F)F	760 nM	4.79 µM		2.53 µM			
	CCN(c1ccc(C#N)c(Cl)c1)c1cc(-n2ccnc2)ccc1C	320 nM	> 30 µM	> 30 µM	> 30 µM	15 µM		
	CCN(c1cccc(-c2cncnc2)c1)c1ccc(C#N)c(Cl)c1	360 nM	> 30 µM	> 30 µM	> 30 µM			
	CCN(c1ccc(C#N)c(Cl)c1)c1cc(-c2c[nH]nc2C)ccc1C	320 nM	5.38 µM	9.03 µM	3.19 µM	5.78 µM		
	N#Cc1ccc(N2CCCc3c(-c4ccncc4)cccc32)cc1C(F)(F)F	70 nM	15 µM	28.7 µM	> 30 µM	6.38 µM		
	N#Cc1ccc(N2CCc3cc(-c4cccnc4)ccc32)cc1C(F)(F)F	1240 nM						
	CCN(c1ccc(C#N)c(Cl)c1)c1cc(-c2ccnn2C)ccc1C	170 nM	4.33 µM	7.29 µM	1.67 µM	6.23 µM	Active	Active
	N#Cc1ccc(N2CCc3cc(-c4ccncc4)ccc3C2)cc1C(F)(F)F	980 nM	6.94 µM		3.5 µM			

inhibition at 10 µM [4]	Compound	IC50 [1]	IC50 (CWR22R)	IC50 (PC-3)	IC50 (VCaP)	IC50 (L02)	inhibition [2]	inhibition [3]
	CCN(c1ccc(C#N)c(Cl)c1)c1cc(-n2cnc3ccccc32)ccc1C	390 nM	3.04 µM	8.16 µM	8.56 µM			
	N#Cc1ccc(N2CCc3cc(-c4cnc5ccccc5c4)ccc3C2)cc1C(F)(F)F	980 nM	25.9 µM	25.1 µM	> 30 µM			
	CCN(c1ccc(C#N)c(Cl)c1)c1cc(-c2cnc3ccccc3c2)ccc1C	1980 nM		3.57 µM	25.3 µM			
	CCN(c1ccccn1)c1cc(-c2c(C)noc2C)ccc1C	630 nM	5.43 µM	4.8 µM	0.87 µM	4.42 µM		
100%	C[C@]12CC[C@H](O)CC1=CC[C@@H]1[C@@H]2CC[C@]2(C)C(c3cccnc3)=CC[C@@H]12 [ABIRATERONE]							
	N#Cc1ccc(N2CCc3cc(-c4cncnc4)ccc3C2)cc1C(F)(F)F	1670 nM						
	CCN(c1ccc(C#N)c(Cl)c1)c1cc(C2=CCCCC2)ccc1C	2550 nM			20 µM			
	CCN(c1ccc(C#N)c(Cl)c1)c1cc(-c2ccncc2)ccc1C	480 nM	1.03 µM	3.58 µM	2.9 µM	1.73 µM		
	CCN(c1ccc(C#N)c(Cl)c1)c1cc(-c2cncnc2)ccc1C	400 nM	> 30 µM	> 30 µM	3.92 µM		Active	Active
50%	C[C@]12CC[C@H](O)CC1=CC[C@@H]1[C@@H]2CC[C@]2(C)C(n3cnc4ccccc43)=CC[C@@H]12 [GALETERONE]							
	N#Cc1ccc(N2CCc3cc(-c4cnc5ccccc5c4)ccc32)cc1C(F)(F)F	11500 nM						
	Cc1noc(C)c1-c1cccc(Oc2ccc(C#N)c(C(F)(F)F)c2)c1	1670 nM						
	CCN(c1cccc(-n2ccnc2)c1)c1ccc(C#N)c(C(F)(F)F)c1	580 nM	19 µM	> 30 µM	> 30 µM			
	CCN(c1ccc(C#N)c(Cl)c1)c1cc(-c2ccoc2)ccc1C	480 nM	> 30 µM	> 30 µM	4.01 µM			
	CCN(c1ccc(C#N)c(Cl)c1)c1cc(-c2cccs2)ccc1C	380 nM	22 µM	> 30 µM				
	CCN(c1ccc(C#N)c(Cl)c1)c1cc(-n2cccn2)ccc1C	290 nM	> 30 µM	15.7 µM	2.34 µM			
	CCN(c1ccc(C#N)c(Cl)c1)c1cc(-c2c(C)noc2C)ccc1C	190 nM	2.99 µM	4.84 µM	1.2 µM	8.67 µM		
	CCN(c1ccc(C#N)c(Cl)c1)c1cc(-c2cccnc2)ccc1C	330 nM	2 µM	11 µM	1.27 µM	12.7 µM	Active	Active
	N#Cc1ccc(N2CCc3cc(-c4cncnc4)ccc32)cc1C(F)(F)F	21000 nM						

— ChEMBL document CHEMBL4346686, “Discovery and biological evaluation of novel androgen receptor antagonist for castration-resistant prostate cancer” (Eur J Med Chem, 2019)
